# Results reported in paper PMC9292719 (Diabetes, Obesity & Metabolism, 2021).
# Marks after values point to notes of the source that are not given here.
# Key:
# [1] = type: in vivo, human
# Outline: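 Healthy volunteers in a randomized crossover each received a single 0.2 U/kg s.c. dose per period. Plasma was sampled predose and from 5 to 720 min postdose. Insulin aspart, with 15N-labelled internal standard, was captured on anti-insulin antibody magnetic beads and measured by UPLC-MS/MS (range 100-8000 pg/mL). AUC ratios and CIs came from Fieller's theorem. Time endpoints were summarised descriptively by treatment.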
# healthy subjects [2] = assay: Safety: treatment-emergent adverse events; type: in vivo, human; settings: single s.c. dose 0.2 U/kg; for Headache, number of subjects / Headache, percentage of subjects / Injection site erythema, number of subjects / Injection site erythema, percentage of subjects / Nasopharyngitis, number of subjects / Nasopharyngitis, percentage of subjects / Hypoglycaemia, events (one subject each): TEAE
# Outline: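 In a randomized three-period crossover with washouts, each subject received a single 0.2 U/kg s.c. dose per period. Treatment-emergent adverse events were recorded per treatment and graded mild, moderate or severe. They were summarised descriptively by visit/treatment as subject counts, percentages and event numbers.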
# healthy subjects [3] = assay: Pharmacodynamics: automated euglycaemic glucose clamp; type: in vivo, human; settings: Ref‐InsAsp‐US vs. Ref‐InsAsp‐EU (N = 65); two-sided 90% CI; Fieller's theorem
# Outline: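 Healthy adults aged 18-65 with BMI 18.5-29.0 kg/m2 and fasting glucose ≤5.5 mmol/L. Randomized crossover: single 0.2 U/kg s.c. dose per period, 12- to 16-day washout. Before dosing, variable i.v. human insulin brought blood glucose to the 81 mg/dL target. Glucose infusion was then adjusted automatically over a 12 h clamp, GIR logged every minute. Partial-AUC ratios with CIs came from Fieller's theorem.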
# [4] = healthy subjects, single s.c. dose 0.2 U/kg, plasma, arithmetic mean (SD)
# [5] = Ref‐InsAsp‐US vs. Ref‐InsAsp‐EU (N = 66), two-sided 90% CI, Fieller's theorem
Substance,"t50%‐early (time to half‐maximum before Cmax) [1, 4]","t50%‐late (time to half‐maximum after Cmax) [1, 4]","tmax (time to maximum observed insulin aspart concentration) [1, 4]","λz (terminal elimination rate constant) [1, 4]","Headache, number of subjects (healthy subjects [2])","Headache, percentage of subjects (healthy subjects [2])","Injection site erythema, number of subjects (healthy subjects [2])","Injection site erythema, percentage of subjects (healthy subjects [2])","Nasopharyngitis, number of subjects (healthy subjects [2])","Nasopharyngitis, percentage of subjects (healthy subjects [2])",Number of TEAE events (healthy subjects [2]),"Subjects with at least one TEAE, percentage (healthy subjects [2])","Subjects with at least one treatment‐emergent adverse event (TEAE), number (healthy subjects [2])","AUC0‐6h LS‐mean ratio [1, 5]","AUC6‐12h LS‐mean ratio [1, 5]","Hypoglycaemia, events (one subject each) (healthy subjects [2])","AUCGIR,0‐4h LS‐mean ratio (healthy subjects [3])","AUCGIR,0‐6h LS‐mean ratio (healthy subjects [3])","AUCGIR,6h‐last LS‐mean ratio (healthy subjects [3])"
Insulin aspart [Ref‐InsAsp‐EU],0.45 (0.12) h,3.1 (0.84) h,1.10 (0.53) h,0.86 (0.28) /h,eight,11.9%,one,1.5%,two,3.0%,13 events,19.4%,13 subjects,,,,,,
Insulin aspart [Ref‐InsAsp‐US],,3.13 (0.86) h,1.11 (0.45) h,0.82 (0.27) /h,five,7.2%,one,1.4%,none,,12 events,15.9%,11 subjects,99.71 (97.90; 101.52) %,107.18 (83.81; 137.45) %,one,94.11 (90.37; 97.99) ^b %,94.81 (91.46; 98.27) ^b %,101.05 (95.75; 106.64) ^b %
"MYL‐1601D: rapid‐acting human insulin analogue, biosimilar insulin aspart 100 U/mL, produced by recombinant DNA technology utilizing Pichia pastoris (Mylan)",,,,,four,5.7%,two,2.9%,three,4.3%,18 events,15.7%,,,,one,,,
